Test results reported in ChEMBL document CHEMBL1240484, “New 4H-chromen-4-one and 2H-chromene derivatives as anti-picornavirus capsid-binders” (Bioorg Med Chem, 2010).
pIC50: −log10 of the molar value. Active and inactive are the calls of the source. The calls are words filed in the database; no cut-off is given here.

Assays:
[1] = tested on: rhinovirus A1B; experiment: Antiviral activity against Human rhinovirus 1B infected in human HeLa cells assessed as reduction of viral yeild at 20 uM treated immediately after virus infection measured >1 hr after washout by plaque reduction assay; assay type: functional, organism-based
Summary of the method: (§1)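 One-step growth of HRV 1B in confluent HeLa cells, multiplicity of five, attachment 1 h at 4 °C, then three PBS washes (time 0). Compound at 20 µM present throughout, during adsorption only, or added or removed at 0.5, 1, 2 or 4 h p.i. Incubation at 33 °C to 10 h p.i., three freeze-thaw cycles, supernatant titred by plaque assay on HeLa cells.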

[2] = tested on: rhinovirus A1B; experiment: Antiviral activity against Human rhinovirus 1B infected in human HeLa cells assessed as reduction of viral yeild at 20 uM treated 2 to 4 hrs after virus infection measured after 10 hrs by plaque reduction assay; assay type: functional, organism-based; summary of the method: as §1
[3] = Cytotoxicity against human Hep2 cells assessed as maximum non-cytotoxic concentration after 3 days by XTT assay; assay type: cell-based, HEp-2
Summary of the method: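 Hep-2 cells grown in high-glucose DMEM, seeded at 2 × 10³ per well with twofold dilutions from the maximum soluble concentration, quadruplicate wells, 3 days at 37 °C in 5% CO2. XTT (final 0.15 mg/mL) for 4 h, read at 492/690 nm, plus microscopic scoring. MNTC is the highest dose causing no toxic effect or growth reduction.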

[4] = tested on: rhinovirus A1B; experiment: Antiviral activity against Human rhinovirus 1B infected in human HeLa cells assessed as reduction of viral yeild at 20 uM after 1 hr by plaque reduction assay; assay type: functional; design: scale not given: the % may be the effect or the level left
[5] = Therapeutic index, ratio of TC50 for human HeLa cells to IC50 for HRV 14; assay type: cell-based; conditions: read-out: TI
Summary of the method: (§2)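 Therapeutic index calculated as TC50 for HeLa cells (XTT, 3 days) divided by IC50 for plaque reduction of HRV 14 or HRV 1B in HeLa cells.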

[6] = tested on: Enterovirus A71; experiment: Antiviral activity against Human enterovirus 71 infected in human Hep2 cells at maximum non-cytotoxic concentration […] by plaque reduction assay; assay type: functional, HEp-2
[7] = tested on: rhinovirus A1B; experiment: Antiviral activity against Human rhinovirus 1B infected in human HeLa cells assessed as reduction of viral yeild at 20 uM treated 1 hr after virus infection measured after 10 hrs by plaque reduction assay; assay type: functional; design: scale not given: the % may be the effect or the level left; summary of the method: as §1
[8] = tested on: rhinovirus A1B; experiment: Antiviral activity against Human rhinovirus 1B infected in human HeLa cells after 3 days by plaque reduction assay; assay type: functional, organism-based
Summary of the method: (§3)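 HeLa monolayers infected with ATCC HRV 14 or 1B at about 100 plaques per well, 1 h adsorption at 33 °C. Inoculum removed, then plaque overlay with fourfold drug dilutions from the MNTC. Three days at 33 °C, neutral red (0.2 mg/mL, PBS pH 7.4) staining and plaque count, triplicate wells. IC50 from log dose vs % reduction relative to mock-treated control. Otherwise % inhibition at MNTC is reported.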

[9] = tested on: rhinovirus A1B; experiment: Antiviral activity against Human rhinovirus 1B infected in human HeLa cells assessed as reduction of viral yeild at 20 uM treated 1 hr before infection measured after 10 hrs by plaque reduction assay; assay type: functional, organism-based; summary of the method: as §1
[10] = Cytotoxicity against human HeLa cells assessed as maximum non-cytotoxic concentration after 3 days by XTT assay; assay type: cell-based
Summary of the method: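 HeLa cells seeded at 2 × 10³ per well with twofold compound dilutions from the maximum soluble concentration, quadruplicate wells, 37 °C in 5% CO2 for 3 days until controls were confluent. XTT added (final 0.15 mg/mL) for 4 h, absorbance read at 492 nm with 690 nm reference. Morphology also scored microscopically. […] MNTC is the highest dose with no toxicity or growth reduction.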

[11] = tested on: rhinovirus A1B; experiment: Antiviral activity against Human rhinovirus 1B infected in human HeLa cells assessed as inhibition of viral replication at 20 uM after 10 hrs by plaque reduction assay; assay type: functional; design: scale not given: the % may be the effect or the level left; summary of the method: as §1
[12] = tested on: rhinovirus B14; experiment: Antiviral activity against Human rhinovirus 14 infected in human HeLa cells after 3 days by plaque reduction assay; assay type: functional, organism-based; summary of the method: as §3
[13] = Therapeutic index, ratio of TC50 for human HeLa cells to IC50 for HRV 1B; assay type: cell-based; conditions: read-out: TI; summary of the method: as §2
[14] = Cytotoxicity against human HeLa cells after 3 days by XTT assay; assay type: cell-based; conditions: read-out: TC50
Summary of the method: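 HeLa cells seeded at 2 × 10³ per well with twofold compound dilutions from the maximum soluble concentration, quadruplicate wells, 37 °C in 5% CO2 for 3 days until controls were confluent. Morphology also scored microscopically. MNTC is the highest dose with no toxicity or growth reduction.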

[15] = tested on: rhinovirus A1B; experiment: Antiviral activity against Human rhinovirus 1B infected in human HeLa cells assessed as reduction of viral yeild at 20 uM treated 30 mins after virus infection measured after 10 hrs by plaque reduction assay; assay type: functional; design: scale not given: the % may be the effect or the level left; summary of the method: as §1
[16] = tested on: rhinovirus A1B; experiment: Antiviral activity against Human rhinovirus 1B infected in human HeLa cells assessed as reduction of viral yeild at 20 uM treated immediately after virus infection measured 30 mins after washout by plaque reduction assay; assay type: functional; design: scale not given: the % may be the effect or the level left; summary of the method: as §1
[17] = tested on: rhinovirus A1B; experiment: Antiviral activity against Human rhinovirus 1B infected in human HeLa cells assessed as reduction of viral yeild at 20 uM treated immediately after virus infection measured after 10 hrs by plaque reduction assay; assay type: functional; design: scale not given: the % may be the effect or the level left; summary of the method: as §1
[18] = tested on: Enterovirus A71; experiment: Antiviral activity against Human enterovirus 71 infected in human Hep2 cells after 2 days by plaque reduction assay; assay type: functional, organism-based
Summary of the method: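 Inoculum removed, then plaque overlay with fourfold drug dilutions starting from the MNTC. Two days at 37 °C, neutral red (0.2 mg/mL in PBS pH 7.4) staining, plaques counted, triplicate wells. IC50 taken from log dose vs % plaque reduction.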

[19] = tested on: rhinovirus A1B; experiment: Antiviral activity against Human rhinovirus 1B infected in human HeLa cells assessed as virus stabilization at 20 uM at 56 degC after 1 hr by plaque reduction assay (reference value: 3.5 x 10^7 PFU/ml); assay type: functional
Summary of the method: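 HRV 1B held with or without 20 µM compound for 1 h at 33 °C, then heated 20 min at 56 °C (pH 7.2) and chilled on ice. Serial 10-fold dilution and plaque titration on HeLa monolayers.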

[20] = tested on: rhinovirus A1B; experiment: Antiviral activity against Human rhinovirus 1B infected in human HeLa cells assessed as virus inactivation at 20 uM at 33 degC after 1 hr by plaque reduction assay (reference value: 2.86 x 10^7 PFU/ml)

Structure (SMILES): C1=C(/C=C/c2ccccc2)COc2ccccc21
- Activity [1]: Active
- Activity [2]: inactive
- MNTC at 72 h [3]: 12.5 µM
- Activity [4]: 91.7%
- selectivity ratio [5]: 36.2
- inhibition (INH) [6]: 36.1%
- Activity [7]: 7.7%
- Activity [8]: Dose-dependent effect
- pIC50 ([8]; Rhinovirus A, 72 h): 6.70
- Activity [9]: inactive
- MNTC at 72 h [10]: 25 µM
- Activity [11]: 92%
- Activity [12]: Dose-dependent effect
- pIC50 ([12]; Rhinovirus B, 72 h): 5.86
- selectivity ratio [13]: 250
- CC50 at 72 h [14]: 50 µM
- Activity [15]: 90%
- Activity [16]: 91.8%
- Activity [17]: 91.4%
- pIC50 ([18]; Enterovirus A, HEp-2, 48 h): < 4.90
- Activity ([18]; HEp-2): Dose-dependent effect
- log10PFU/ml [19]: 2.1
- PFU/ml [20]: 26600000
